The CC50 is the concentration at which the toxic effect on the cells reaches its halfway point.

Calls of active or inactive are those of the source. The calls are words filed in the database; no cut-off is given here. Bounds are passed on as bounds.

The nature of series [1]: Selectivity index, ratio of CC50 for African green monkey CV1 cells to IC50 for Vaccinia virus LIVP harboring GFP infected in African green monkey CV1 cells. As to conditions: read-out: Ratio CC50/IC50. Type of series: toxicity.
A short description of series [2]: Cytotoxicity against African green monkey CV1 cells assessed as viable cells at 1 uM after 110 hrs by real-time cell analysis relative to control. It is filed as cell-based, CV-1. As to conditions: chlorocebus aethiops, read-out: Activity. Put shortly: (§1)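 CV-1 cell viability was monitored in real time on an xCelligence Real-Time Cell Analyzer. This ran in parallel with the plaque-forming assay, in which cells were pre-incubated with the compounds for 4 h before infection.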

A further series deals with L929. The series can be described thus: Induction of IFN-alpha activity in mouse L929 cells infected with Encephalomyocarditis virus at 10 uM preincubated with cells for overnight followed by viral infection by optical microscopic analysis. It is filed as functional, cell-based.
The nature of series [3]: Cytotoxicity against African green monkey CV1 cells assessed as reduction in cell viability preincubated for 4 hrs measured after 24 hrs by MTT assay relative to control. As to conditions: chlorocebus aethiops. It is filed as cell-based, CV-1. The method, boiled down:
(§2)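 CV-1 cells were exposed to test samples at 0.1, 10 and 100 μM. Viability was read by MTT assay.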
(Tetrazolium assays rely on reduction of a dye to a coloured formazan, in cell work by metabolically active cells.)

For series [4], the system named is Vesicular stomatitis virus. In words: Antiviral activity against Vesicular stomatitis virus at 0.2 to 620 uM after 24 hrs post infection relative to control. Type of series: functional.
Series [5] can be described thus: Cytotoxicity against African green monkey CV1 cells assessed as viable cells at 30 uM after 110 hrs by real-time cells analysis relative to control. Type of series: cell-based, CV-1. As to conditions: chlorocebus aethiops, read-out: Activity. Put shortly:
as §1

A short description of series [6]: Cytotoxicity against African green monkey CV1 cells assessed as cell viability at 0.1 to 100 uM preincubated for 4 hrs measured after 24 hrs by MTT assay relative to control. The note with it: chlorocebus aethiops, read-out: Activity. Type of series: cell-based, CV-1. Put shortly:
as §2

The species named for a further series is Bos taurus. The series can be described thus: Displacement of ethidium bromide from calf thymus DNA by fluorescence binding assay.
A short description of series [7]: Cytotoxicity against African green monkey CV1 cells assessed as viable cells at 10 uM after 110 hrs by real-time cell analysis relative to control. It is filed as cell-based, CV-1. The note with it: chlorocebus aethiops, read-out: Activity. Put shortly: as §1
Series [8] in a line: Cytotoxicity against African green monkey CV1 cells assessed as viable cells at 50 uM after 110 hrs by real-time cell analysis relative to control. As to conditions: chlorocebus aethiops, read-out: Activity. Type of series: cell-based, CV-1. Put shortly: as §1
Series [9] is described as follows: Cytotoxicity against African green monkey CV1 cells assessed as viable cells at 5 uM after 110 hrs by real-time cell analysis relative to control. It is filed as cell-based, CV-1. The note with it: chlorocebus aethiops, read-out: Activity. The method, boiled down: as §1

`CN(C)CCCNCCn1c2ccccc2c2nc3ccccc3nc21`: the selectivity ratio in series [1] came out at 4. Moreover, the viability at 110 h, 1 µM in series [2] came to 114%. In addition, in the series on L929, the result was inactive. The CC50 at 24 h in series [3] was 50 to 92 µM. The compound further yielded an Activity in [4] of 69%. For the same compound, the viability at 110 h, 30 µM in [5] came out at 75%. In addition, in series [6], the viability at 24 h, up to 100 µM is 88%. In the series listed under Bos taurus, the log Ka is 6.76. Besides, in series [7], the viability at 110 h, 10 µM was 110%.

In the case of `CN(C)CCOC(=O)CCCn1c2ccccc2c2nc3ccccc3nc21`, the cytotoxic concentration (CC50) at 24 h in series [3] came out at 100 µM. Besides, in series [4], the Activity is listed as 75%. In addition, in [6], the viability at 24 h, up to 100 µM came to 94%. In the series listed under Bos taurus, the log Ka stood at 5.56.

As for `O=C(Cn1c2ccccc2c2nc3ccccc3nc21)NCCN1CCOCC1`, in [3], the CC50 at 24 h is more than 100 µM. The compound further had an Activity in [4] of 50%. Besides, the viability at 24 h, up to 100 µM in series [6] amounted to 109%. Further, the log Ka in the series listed under Bos taurus is 5.13.

Take `CN(C)CCCNC(=O)Cn1c2ccccc2c2nc3ccccc3nc21`: in series [1], the selectivity ratio was determined as 50. Also, in [2], the viability at 110 h, 1 µM was determined as 104%. In the series on L929, the outcome was inactive. For the same compound, the CC50 at 24 h in series [3] fell in the range of 100 to 500 µM. Moreover, the viability at 110 h, 50 µM in [8] was 90%. The compound further gave an Activity in series [4] of 50%. The viability at 24 h, up to 100 µM in [6] is 84%. The compound further yielded a log Ka in the series listed under Bos taurus of 5.2. The viability at 110 h, 10 µM in [7] came out at 131%.

As for `CN(C)CCNC(=O)Cn1c2ccccc2c2nc3ccccc3nc21`, in series [3], the half-maximal cytotoxic concentration (CC50) at 24 h is more than 100 µM. In [4], this compound gave an Activity of 82%. In [6], the viability at 24 h, up to 100 µM worked out at 94%. This compound yielded a log Ka in the series listed under Bos taurus of 5.38.

Turning to `O=C(Cn1c2ccccc2c2nc3ccccc3nc21)NCCCN1CCOCC1`, the CC50 at 24 h in series [3] was more than 100 µM. Besides, in [4], the Activity amounted to 60%. Besides, the viability at 24 h, up to 100 µM in series [6] was 102%. For the same compound, the log Ka in the series listed under Bos taurus was 5.32.

As to `O=C(Cn1c2ccccc2c2nc3ccccc3nc21)OCCN1CCCCC1`, the CC50 at 24 h in series [3] is more than 100 µM. Besides, the Activity in [4] stood at 50%. In addition, the viability at 24 h, up to 100 µM in series [6] was found to be 102%. Further, the log Ka in the series listed under Bos taurus turned out to be 5.39.

As to `CCCCN(C)CCn1c2ccccc2c2nc3ccccc3nc21`, the CC50 at 24 h in [3] is more than 100 µM. Besides, in [4], the Activity was 75%. Besides, the viability at 24 h, up to 100 µM in series [6] amounted to 92%. In the series filed under Bos taurus, this compound had a log Ka of 5.93.

`CCN(CC)CCCNCCn1c2ccccc2c2nc3ccccc3nc21`: the viability at 110 h, 1 µM in series [2] is 97.1%. Also, in series [3], the CC50 at 24 h fell in the range of 30 to 50 µM. In addition, the viability at 110 h, 50 µM in [8] amounted to 17.2%. The Activity in series [4] stood at 53%. Also, in series [6], the viability at 24 h, up to 100 µM came out at 74%. In series [9], the viability at 110 h, 5 µM was determined as 125%. In the series filed under Bos taurus, this compound yielded a log Ka of 6.87. Besides, the viability at 110 h, 10 µM in series [7] came to 125%.

Regarding `COc1ccc2c(c1)c1nc3ccccc3nc1n2CCN1CCCCC1`, the selectivity ratio in series [1] came to 34. The viability at 110 h, 1 µM in series [2] turned out to be 108%. The result with L929 was inactive. For the same compound, the half-maximal cytotoxic concentration (CC50) at 24 h in [3] is 100 to 170 µM. For the same compound, the viability at 110 h, 50 µM in series [8] came out at 75.6%. In [6], the viability at 24 h, up to 100 µM is 79%. Besides, in series [7], the viability at 110 h, 10 µM is 96.9%.

Turning to `CCN(CC)CCNC(=O)Cn1c2ccccc2c2nc3ccccc3nc21`, the CC50 at 24 h in series [3] is more than 100 µM. Also, the Activity in series [4] stood at 75%. In addition, the viability at 24 h, up to 100 µM in series [6] turned out to be 100%. The log Ka in the series filed under Bos taurus is 5.03.

`CN(C)CCCOC(=O)Cn1c2ccccc2c2nc3ccccc3nc21`: the half-maximal cytotoxic concentration (CC50) at 24 h in series [3] is 100 µM. In [4], this compound registered an Activity of 100%. The viability at 24 h, up to 100 µM in series [6] was 87%. The same compound returned a log Ka in the series filed under Bos taurus of 5.28.

For `CCN(CC)CCCC(C)N1C(=O)c2cccc3cccc(c23)C1=O` (configuration not stated), the CC50 at 24 h in series [3] amounted to 50 µM. Further, the viability at 24 h, up to 100 µM in series [6] is 86%. In the series filed under Bos taurus, this compound gave a log Ka of 5.5.

`CCN(CC)CCCNC(=O)Cn1c2ccccc2c2nc3ccccc3nc21`: in series [3], the CC50 at 24 h came out at 100 µM. Further, the Activity in series [4] was 85%. In addition, in series [6], the viability at 24 h, up to 100 µM is 88%. In addition, the log Ka in the series filed under Bos taurus was 4.93.

Take `O=C(CN1CCCC1)NN1C(=O)c2cccc3cccc(c23)C1=O`: the CC50 at 24 h in [3] is more than 100 µM. Besides, the viability at 24 h, up to 100 µM in series [6] was found to be 99%. The compound also registered a log Ka in the series listed under Bos taurus of 5.41.

Turning to `CN1CCN(CCn2c3ccccc3c3nc4ccccc4nc32)CC1`, the half-maximal cytotoxic concentration (CC50) at 24 h in [3] was found to be 50 µM. In [4], the Activity is listed as 85%. Besides, the viability at 24 h, up to 100 µM in series [6] is 82%. Moreover, the log Ka in the series listed under Bos taurus came out at 5.87.

For `c1ccc2nc3c(nc2c1)c1ccccc1n3CCNCCN1CCCCC1`, the half-maximal cytotoxic concentration (CC50) at 24 h in series [3] is more than 100 µM. The Activity in series [4] came out at 52%. Further, in series [6], the viability at 24 h, up to 100 µM was 113%. Also, the log Ka in the series filed under Bos taurus is 6.85.

In the case of `O=C(CCCn1c2ccccc2c2nc3ccccc3nc21)OCCN1CCOCC1`, in series [3], the CC50 at 24 h is more than 100 µM. For the same compound, the Activity in series [4] turned out to be 80%. The viability at 24 h, up to 100 µM in [6] was determined as 102%. In the series listed under Bos taurus, this compound returned a log Ka of 5.7.

For `CCN(CC)CCNC(=O)CCCn1c2ccccc2c2nc3ccccc3nc21`, the half-maximal cytotoxic concentration (CC50) at 24 h in series [3] is 100 µM. Also, in [6], the viability at 24 h, up to 100 µM was 88%. This compound returned a log Ka in the series filed under Bos taurus of 5.25.

For the compound `O=C(CN1CCCCCC1)NN1C(=O)c2cccc3cccc(c23)C1=O`, the 50% cytotoxic concentration (CC50) at 24 h in series [3] was more than 100 µM. Further, the viability at 24 h, up to 100 µM in series [6] stood at 97%. In the series listed under Bos taurus, the log Ka is 5.53.

Take `CCN(CC)CCNCCn1c2ccccc2c2nc3ccccc3nc21`: in series [3], the CC50 at 24 h was more than 100 µM. In series [4], this compound registered an Activity of 73%. The viability at 24 h, up to 100 µM in series [6] was determined as 99%. For the same compound, the log Ka in the series filed under Bos taurus came to 6.82.

Turning to `CN1CCN(CC(=O)NN2C(=O)c3cccc4cccc(c34)C2=O)CC1`, in series [3], the CC50 at 24 h was 100 µM. Further, the viability at 24 h, up to 100 µM in [6] turned out to be 84%. The compound also displayed a log Ka in the series listed under Bos taurus of 5.43.

As to `CN(C)CCNCCn1c2ccccc2c2nc3ccccc3nc21`, in [3], the CC50 at 24 h is more than 100 µM. This compound also registered an Activity in series [4] of 42%. For the same compound, in series [6], the viability at 24 h, up to 100 µM came out at 99%. In the series listed under Bos taurus, the log Ka amounted to 6.83.

With `c1ccc2nc3c(nc2c1)c1ccccc1n3CCNCCCN1CCOCC1`, the selectivity ratio in series [1] was 4. In series [2], the viability at 110 h, 1 µM was found to be 107%. Further, the result with L929 was inactive. For the same compound, the CC50 at 24 h in series [3] is 50 to 81 µM. Also, the Activity in [4] came out at 52%. The viability at 110 h, 30 µM in series [5] was found to be 75%. For the same compound, the viability at 24 h, up to 100 µM in series [6] came out at 79%. The compound further yielded a log Ka in the series listed under Bos taurus of 6.72. Moreover, the viability at 110 h, 10 µM in series [7] turned out to be 110%.

Consider `CN(C)CCn1c2ccccc2c2nc3ccccc3nc21`, for which the cytotoxic concentration (CC50) at 24 h in [3] is 10 µM. Besides, in series [4], the Activity stood at 75%. Besides, the viability at 24 h, up to 100 µM in series [6] amounted to 62%. In the series filed under Bos taurus, this compound returned a log Ka of 5.93.

Values taken from ChEMBL document CHEMBL4052722, “Virtual screening, synthesis and biological evaluation of DNA intercalating antiviral agents” (Bioorg Med Chem Lett, 2017).
